From ChEMBL document CHEMBL2157928, “Diarylheptanoid glycosides from Tacca plantaginea and their effects on NF-κB activation and PPAR transcriptional activity” (Bioorg Med Chem Lett, 2012)

Columns and labels:
Format in all cases: cell-based
[1] = biological target: T1, Peroxisome proliferator-activated receptor delta (Homo sapiens, UniProt Q03181); test: (§1) Transactivation of GAL4-fused PPARbeta (delta) ligand binding domain transfected in human HepG2 cells after 20 hrs by luciferase reporter gene assay
T1 sequence (Q03181 whole entry): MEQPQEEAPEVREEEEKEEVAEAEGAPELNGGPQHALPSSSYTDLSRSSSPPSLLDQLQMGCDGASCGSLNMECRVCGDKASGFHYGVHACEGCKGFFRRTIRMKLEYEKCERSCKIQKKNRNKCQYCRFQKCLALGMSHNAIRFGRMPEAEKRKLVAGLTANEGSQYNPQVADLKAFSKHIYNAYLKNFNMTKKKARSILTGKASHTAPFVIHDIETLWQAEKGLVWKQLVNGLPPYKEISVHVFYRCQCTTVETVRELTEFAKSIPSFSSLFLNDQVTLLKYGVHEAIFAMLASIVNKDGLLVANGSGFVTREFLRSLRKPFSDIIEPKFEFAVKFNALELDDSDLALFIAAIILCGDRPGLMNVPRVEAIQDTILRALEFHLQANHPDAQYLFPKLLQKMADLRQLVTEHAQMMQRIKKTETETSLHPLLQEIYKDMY
Procedure, shortened: (§2)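 For PPARβ(δ), luciferase transactivation was measured in HepG2 cells against a vehicle group, with L-165041 (1 µM) as positive control. EC50 came from the dose–response, given as mean ± SD (n = 3), with a cutoff of EC50 > 50 µM for inactivity.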

[2] = biological target: T2, Peroxisome proliferator-activated receptor gamma (Homo sapiens, UniProt P37231); test: Transactivation of GAL4-fused PPARgamma ligand binding domain transfected in human HepG2 cells after 20 hrs by luciferase reporter gene assay
T2 sequence (P37231 whole entry): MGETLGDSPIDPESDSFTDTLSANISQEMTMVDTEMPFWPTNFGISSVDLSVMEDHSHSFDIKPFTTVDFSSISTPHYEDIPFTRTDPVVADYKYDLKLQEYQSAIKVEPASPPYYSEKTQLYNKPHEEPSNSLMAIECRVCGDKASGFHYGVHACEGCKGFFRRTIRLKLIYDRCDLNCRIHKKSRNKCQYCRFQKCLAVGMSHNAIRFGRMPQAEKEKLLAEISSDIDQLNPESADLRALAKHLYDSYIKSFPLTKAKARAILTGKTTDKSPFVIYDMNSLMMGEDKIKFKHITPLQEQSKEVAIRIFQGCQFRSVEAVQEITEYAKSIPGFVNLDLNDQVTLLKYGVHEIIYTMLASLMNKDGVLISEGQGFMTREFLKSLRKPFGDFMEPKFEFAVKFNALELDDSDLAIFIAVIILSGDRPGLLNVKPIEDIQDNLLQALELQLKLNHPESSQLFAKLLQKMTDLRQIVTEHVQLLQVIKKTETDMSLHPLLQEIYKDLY

HepG2 [3] = test: Cytotoxicity against human HepG2 cells assessed as cell viability at 10 uM after 24 hrs by MTS assay; conditions: hepg2, 24 h
[4] = biological target: T3, Peroxisome proliferator-activated receptor alpha (Homo sapiens, UniProt Q07869); test: Transactivation of GAL4-fused PPARalpha ligand binding domain transfected in human HepG2 cells after 20 hrs by luciferase reporter gene assay
T3 sequence (Q07869 whole entry): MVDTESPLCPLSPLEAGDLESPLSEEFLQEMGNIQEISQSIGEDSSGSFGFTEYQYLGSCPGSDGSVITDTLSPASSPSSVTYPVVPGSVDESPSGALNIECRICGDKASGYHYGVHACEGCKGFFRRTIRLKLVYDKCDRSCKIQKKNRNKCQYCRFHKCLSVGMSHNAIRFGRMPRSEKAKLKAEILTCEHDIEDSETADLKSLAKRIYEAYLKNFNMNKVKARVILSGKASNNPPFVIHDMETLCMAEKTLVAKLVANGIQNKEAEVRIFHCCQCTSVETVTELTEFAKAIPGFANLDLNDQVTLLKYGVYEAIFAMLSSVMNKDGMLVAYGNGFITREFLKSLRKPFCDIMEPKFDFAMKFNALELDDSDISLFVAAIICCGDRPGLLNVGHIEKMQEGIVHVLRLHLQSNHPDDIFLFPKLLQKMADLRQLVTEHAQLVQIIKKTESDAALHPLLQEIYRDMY
Procedure, shortened: (§3)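 PPARα transactivation was measured by luciferase reporter in HepG2 cells. Activity was compared with a vehicle group, and ciprofibrate (1 µM) was the positive control.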

[5] = biological target: T4, Peroxisome proliferator-activated receptor delta (Homo sapiens) (UniProt Q03181); test: as §1; procedure, shortened: as §2
T4 sequence (whole entry): T1 sequence (Q03181 whole entry)

[6] = biological target: Peroxisome proliferator-activated receptor (Homo sapiens) (UniProt P37231+Q07869+Q03181); test: (§4) Transactivation of PPAR transfected in human HepG2 cells after 20 hrs by luciferase reporter gene assay
[7] = biological target: T5, Peroxisome proliferator-activated receptor (Homo sapiens, UniProt P37231+Q07869+Q03181); test: as §4
T5 sequence (P37231 whole entry): T2 sequence (P37231 whole entry)
T5 sequence (Q07869 whole entry): T3 sequence (Q07869 whole entry)
T5 sequence (Q03181 whole entry): T1 sequence (Q03181 whole entry)

[8] = (§5) Inhibition of NF-kappaB expressed in human HepG2 cells assessed as inhibition of TNFalpha-induced luciferase activity preincubated for 1 hr followed by TNFalpha challenge measured after 1 hr by reporter gene assay
Procedure, shortened: (§6)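 HepG2 cells transfected with an NF-κB-luciferase reporter were pretreated with compound at 0.1, 1 and 10 µM, then stimulated with TNF-α at 10 ng/mL. Sulfasalazine at 10 µM served as positive control. Luciferase activity was read. Data are mean ± SD (n = 3), with Dunnett's multiple comparison test, and IC50 was derived from the dose–response.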

HepG2 [9] = test: as §5; procedure, shortened: as §6
[10] = biological target: T6, Peroxisome proliferator-activated receptor alpha (Homo sapiens) (UniProt Q07869); test: Transactivation of GAL4-fused PPARalpha ligand binding domain transfected in human HepG2 cells at 10 uM after 20 hrs by luciferase reporter gene assay relative to control; procedure, shortened: as §3
T6 sequence (whole entry): T3 sequence (Q07869 whole entry)

[11] = biological target: T7, Peroxisome proliferator-activated receptor gamma (Homo sapiens) (UniProt P37231); test: Transactivation of GAL4-fused PPARgamma ligand binding domain transfected in human HepG2 cells assessed as upregulation of gene expression at 10 uM by luciferase reporter gene assay relative to control
T7 sequence (whole entry): T2 sequence (P37231 whole entry)
Procedure, shortened: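 In HepG2 cells, PPARγ luciferase transactivation was expressed as fold over the vehicle group. Troglitazone (1 µM) was the positive control, and significance was set against vehicle at p < 0.01.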

SMILES | EC50 [1] [µM] | EC50 [2] [µM] | EC50 [4] [µM] | Activity [5] | Activity [6] | EC50 [7] [µM] | IC50 [8] [µM] | fold change (FC) [10] | fold change (FC) [11] | Activity (HepG2 [3]) | inhibition (HepG2 [9])
CCCc1c(OCCCOc2ccc(OCC(=O)O)cc2)ccc(C(C)=O)c1O | 0.65 | – | – | – | – | – | – | – | – | – | –
OC[C@H]1O[C@@H](O[C@H](CCc2ccc(O)c(O)c2)C[C@H](O)CCc2ccc(O)cc2)[C@H](O)[C@@H](O)[C@@H]1O | 15.6 | > 50 | 42.9 | Dose-dependent effect | Dose-dependent effect | 0.3 | 0.9 | 1.4 | – | Non-toxic | Dose-dependent effect
OC[C@H]1O[C@@H](O[C@H](CCc2ccc(O)cc2)C[C@H](O)CCc2ccc(O)cc2)[C@H](O)[C@@H](O)[C@@H]1O | 29.3 | > 50 | > 50 | Dose-dependent effect | Dose-dependent effect | 1.2 | 6.2 | – | – | Non-toxic | Dose-dependent effect
O=C(O)c1cc(/N=N/c2ccc(S(=O)(=O)Nc3ccccn3)cc2)ccc1O [SULFASALAZINE] | – | – | – | – | – | – | 0.9 | – | – | – | –

Further lines, with some results ahead:

EC50 [1] [µM] | EC50 [2] [µM] | EC50 [4] [µM] | Activity [5] | Activity [6] | EC50 [7] [µM] | IC50 [8] [µM] | fold change (FC) [10] | fold change (FC) [11] | SMILES | Activity (HepG2 [3]) | inhibition (HepG2 [9])
30.1 | > 50 | > 50 | Dose-dependent effect | Dose-dependent effect | 5.2 | 8 | – | – | OC[C@H]1O[C@@H](O[C@@H]2C[C@H](CCc3ccc(O)c(O)c3)O[C@H](c3ccc(O)c(O)c3)C2)[C@H](O)[C@@H](O)[C@@H]1O [PLANTAGINEOSIDE C] | Non-toxic | Dose-dependent effect
11 | > 50 | 47.1 | Dose-dependent effect | Dose-dependent effect | 7 | > 10 | 1.4 | – | O=C(CCCCc1ccc(O[C@@H]2O[C@H](CO)[C@@H](O)[C@H](O)[C@H]2O)c(O)c1)CCc1ccc(O[C@@H]2O[C@H](CO)[C@@H](O)[C@H](O)[C@H]2O)c(O)c1 [PLANTAGINEOSIDE A] | Non-toxic | –
13.1 | 33.1 | > 50 | Dose-dependent effect | Dose-dependent effect | 10.4 | > 10 | 1.3 | 1.5 | OC[C@H]1O[C@@H](Oc2ccc(CCCC[C@H](O)CCc3ccc(O[C@@H]4O[C@H](CO)[C@@H](O)[C@H](O)[C@H]4O)c(O)c3)cc2O)[C@H](O)[C@@H](O)[C@@H]1O [PLANTAGINEOSIDE B] | Non-toxic | –
23.1 | > 50 | > 50 | Dose-dependent effect | Dose-dependent effect | 9.9 | 9.4 | 1.3 | – | OC[C@H]1O[C@@H](O[C@H](CCc2ccc(O)c(O)c2)C[C@H](O)CCc2ccc(O)c(O)c2)[C@H](O)[C@@H](O)[C@@H]1O | Non-toxic | Dose-dependent effect
